Measurements reported in ChEMBL document CHEMBL3632461 (J Med Chem, 2015).
Each block holds one compound with its values, some of them ahead of it. The source made the active and inactive calls. The calls are words filed in the database; no cut-off is given here.

Key:
[1] = biological target: T1, Myeloperoxidase (Homo sapiens) (UniProt P05164); conditions: 24 uM
T1 sequence (whole entry): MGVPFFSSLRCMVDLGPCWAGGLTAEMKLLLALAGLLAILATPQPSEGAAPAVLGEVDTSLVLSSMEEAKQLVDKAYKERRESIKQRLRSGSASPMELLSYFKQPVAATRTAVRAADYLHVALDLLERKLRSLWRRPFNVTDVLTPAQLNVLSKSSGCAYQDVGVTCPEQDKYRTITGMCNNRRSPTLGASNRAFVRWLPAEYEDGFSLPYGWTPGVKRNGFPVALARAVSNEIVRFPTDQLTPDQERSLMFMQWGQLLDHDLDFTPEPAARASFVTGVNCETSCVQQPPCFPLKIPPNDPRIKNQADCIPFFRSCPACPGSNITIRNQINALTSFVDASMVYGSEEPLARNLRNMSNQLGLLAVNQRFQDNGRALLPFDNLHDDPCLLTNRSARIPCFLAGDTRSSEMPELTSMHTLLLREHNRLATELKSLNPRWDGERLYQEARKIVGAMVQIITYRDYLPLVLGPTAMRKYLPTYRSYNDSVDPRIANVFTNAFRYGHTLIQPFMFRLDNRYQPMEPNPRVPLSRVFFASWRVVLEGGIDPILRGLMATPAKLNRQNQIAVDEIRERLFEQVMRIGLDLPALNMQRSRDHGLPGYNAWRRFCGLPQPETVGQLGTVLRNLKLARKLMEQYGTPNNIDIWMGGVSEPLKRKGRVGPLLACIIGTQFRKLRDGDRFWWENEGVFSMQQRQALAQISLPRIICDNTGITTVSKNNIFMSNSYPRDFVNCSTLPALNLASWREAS

[2] = biological target: T1, Myeloperoxidase (Homo sapiens); conditions: 0.47 to 30 uM
[3] = biological target: T2, Myeloperoxidase (Homo sapiens, UniProt P05164); test: Irreversible inhibition of MPO in LPS-stimulated human whole blood after 4 hrs by Amplex Red/H2O2-based fluorescence plate reader analysis
T2 sequence (P05164 whole entry): T1 sequence (whole entry)
Method in brief: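 Heparinized whole blood from healthy human volunteers, stimulated with bacterial LPS and incubated with compound for 4 h. MPO captured on anti-MPO antibody plates and washed; residual activity measured with Amplex Red and H₂O₂. IC₅₀ reported as geometric mean [90% CI].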

[4] = biological target: T2, Myeloperoxidase; test: Inhibition of peroxidase activity of MPO isolated from human polynuclear leukocytes using Amplex Red as substrate assessed as formation of resorufin after 300 secs by spectrophotometric analysis
[5] = biological target: T1, Myeloperoxidase (Homo sapiens); conditions: 24 uM; remark: listed apart in the source
[6] = Retention time of the compound in sodium phosphate buffer at 10 uM after 60 mins by LC-MS/MS analysis in presence of H2O2; type: physicochemical; conditions: 1 h
[7] = Drug level in sodium phosphate buffer treated with 10 uM PTU after 60 mins by LC-MS/MS analysis in presence of human MPO/H2O2/Cl-; type: physicochemical; conditions: 1 h
[8] = biological target: T3, Thyroid peroxidase (Homo sapiens) (UniProt P07202); test: Inhibition of TPO (unknown origin) using Amplex Red as substrate assessed as formation of resorufin by measuring ratio of Kinact to Ki measured every 20 secs by spectrophotometric analysis
T3 sequence (whole entry): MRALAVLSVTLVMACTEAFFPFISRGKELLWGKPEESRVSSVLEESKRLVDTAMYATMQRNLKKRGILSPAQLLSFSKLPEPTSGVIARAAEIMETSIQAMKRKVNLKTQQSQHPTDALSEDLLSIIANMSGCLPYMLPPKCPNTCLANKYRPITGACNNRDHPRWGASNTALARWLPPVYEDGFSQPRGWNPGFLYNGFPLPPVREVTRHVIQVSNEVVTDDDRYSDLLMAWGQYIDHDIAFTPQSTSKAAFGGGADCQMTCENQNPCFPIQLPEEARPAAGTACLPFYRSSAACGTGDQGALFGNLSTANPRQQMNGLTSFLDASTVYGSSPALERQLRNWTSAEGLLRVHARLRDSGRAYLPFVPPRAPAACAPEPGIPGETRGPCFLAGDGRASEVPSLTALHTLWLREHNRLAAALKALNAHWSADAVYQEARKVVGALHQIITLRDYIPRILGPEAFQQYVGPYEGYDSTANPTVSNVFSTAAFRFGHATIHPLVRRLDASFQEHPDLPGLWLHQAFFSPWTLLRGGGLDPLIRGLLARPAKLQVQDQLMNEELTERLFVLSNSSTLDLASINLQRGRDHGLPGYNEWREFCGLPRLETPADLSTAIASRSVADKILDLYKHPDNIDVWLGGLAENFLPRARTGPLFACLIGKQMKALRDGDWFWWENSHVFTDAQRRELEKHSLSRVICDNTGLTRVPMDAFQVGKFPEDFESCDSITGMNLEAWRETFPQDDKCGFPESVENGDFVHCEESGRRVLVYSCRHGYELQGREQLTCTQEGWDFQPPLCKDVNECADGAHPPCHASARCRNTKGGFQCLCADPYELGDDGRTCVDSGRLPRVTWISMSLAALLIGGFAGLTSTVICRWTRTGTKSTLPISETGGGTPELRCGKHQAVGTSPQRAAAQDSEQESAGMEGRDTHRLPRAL
Method in brief: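 Amplex Red oxidation to resorufin in 50 mM sodium phosphate pH 7.4, 150 mM NaCl, 1 mM DTPA, 2 μM H2O2, 30 μM Amplex Red, 2% DMSO. Reaction started by adding TPO. Background rate measured with bovine catalase added and subtracted. Fluorescence (ex 530/em 580) read every 20 s at room temperature. kinact/KI taken from initial rates over the first 300 s. Geometric mean of at least two experiments.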

[9] = tested on: Liver microsome; test: Intrinsic apparent clearance in human liver microsomes; type: ADME
Method in brief: (§1)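 Stability incubations in NADPH-supplemented human liver microsomes or cryopreserved human hepatocytes. Total apparent intrinsic clearance scaled from the in vitro half-life; microsomes reported per mg protein, hepatocytes per 10⁶ cells.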

[10] = biological target: T1, Myeloperoxidase (Homo sapiens); test: (§2) Inhibition of peroxidase activity of MPO isolated from human polynuclear leukocytes using Amplex Red as substrate assessed as formation of resorufin measured every 20 secs by spectrophotometric analysis
[11] = biological target: T2, Myeloperoxidase; test: as §2
[12] = Apparent permeability across RRCK cells; type: ADME, cell-based, Canis lupus familiaris, MDCKII-LE; conditions: dog, MDCK
Method in brief: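 Passive permeability measured in Ralph−Russ canine kidney (RRCK) cells, a low-transporter line isolated from Madin−Darby canine kidney cells; reported as P_app (10⁻⁶ cm/s).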

[13] = Lipophilicity, log D of the compound at pH 7.4 by shake-flask method; type: physicochemical; conditions: buffer
[14] = Retention time of the compound by LC-MS/MS analysis in presence of human MPO/H2O2/Cl-/excess GSH; type: physicochemical
[15] = biological target: T1, Myeloperoxidase (Homo sapiens); test: Inhibition of peroxidase activity of MPO isolated from human polynuclear leukocytes using Amplex Red as substrate assessed as formation of resorufin by measuring ratio of Kinact to Ki measured every 20 secs by spectrophotometric analysis
Method in brief: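 Enzyme purified from human polynuclear leukocytes. Buffer: 50 mM sodium phosphate pH 7.4, 150 mM NaCl, 1 mM DTPA, 2 μM H2O2, 30 μM Amplex Red, inhibitor or DMSO. Resorufin fluorescence (ex 530/em 580) read every 20 s at room temperature. Progress curves fitted for kobs at each concentration. kinact/KI derived from the kobs versus [I] fit or slope. Geometric mean of at least two experiments.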

[16] = Tmax in Beagle dog at 3 or 5 mg/kg, po; type: ADME, organism-based, Canis lupus familiaris; conditions: in vivo
Method in brief: (§3)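 Male animals (CD-1 mice 25−35 g, cannulated Wistar-Han rats 250 g, beagle dogs 12 kg, cynomolgus monkeys 7 kg), fasted overnight and fed 1.0 or 2.0 h after dosing, water ad libitum. Oral dose 3 or 5 mg/kg in 0.5% methylcellulose. Parameters calculated from plasma concentration−time data; mean ± SD for n = 3, individual values for n = 2.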

[17] = Oral bioavailability in Wistar rat at 3 or 5 mg/kg; type: ADME, organism-based; conditions: in vivo
Method in brief: (§4)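 Male CD-1 mice, Wistar-Han rats, beagle dogs and cynomolgus monkeys, fasted overnight and fed after dosing. Given po at 3 or 5 mg/kg in 0.5% methylcellulose, with an iv reference dose of 1 mg/kg. Bioavailability derived from plasma concentration−time data; mean ± SD (n = 3) or individual values (n = 2).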

[18] = Volume of distribution at steady state in Beagle dog at 1 mg/kg, iv and 3 or 5 mg/kg, po; type: ADME, organism-based, Canis lupus familiaris; conditions: in vivo, read-out: Vdss
Method in brief: (§5)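 Male mice, rats, dogs and cynomolgus monkeys, fasted overnight, fed after dosing. Intravenous dose 1 mg/kg in saline or 12% sulfobutyl ether β-cyclodextrin; oral arm 3 or 5 mg/kg in 0.5% methylcellulose. Steady-state volume derived from plasma concentration−time data; mean ± SD for n = 3, individual values for n = 2.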

[19] = Volume of distribution at steady state in Wistar rat at 1 mg/kg, iv and 3 or 5 mg/kg, po; type: ADME, organism-based; conditions: in vivo, read-out: Vdss
Method in brief: as §5

[20] = Fraction unbound in human plasma by equilibrium dialysis method; type: ADME, cell-free
Method in brief: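 Fraction unbound in human plasma measured by equilibrium dialysis; mean of three individual determinations.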

[21] = Tmax in Wistar rat at 3 or 5 mg/kg, po; type: ADME, organism-based; conditions: in vivo
Method in brief: as §3

[22] = Plasma clearance in Wistar rat at 1 mg/kg, iv and 3 or 5 mg/kg, po; type: ADME, organism-based
Method in brief: (§6)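 Male CD-1 mice (25−35 g), cannulated Wistar-Han rats (250 g), beagle dogs (12 kg) and cynomolgus monkeys (7 kg), fasted overnight and fed 1.0 or 2.0 h after dosing. iv 1 mg/kg in saline or 12% sulfobutyl ether β-cyclodextrin; po 3 or 5 mg/kg in 0.5% methylcellulose. Parameters calculated from plasma concentration−time data; mean ± SD for n = 3, individual values for n = 2.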

[23] = Oral bioavailability in Beagle dog at 3 or 5 mg/kg; type: ADME, organism-based, Canis lupus familiaris; conditions: in vivo
Method in brief: as §4

[24] = Elimination half life in Wistar rat at 1 mg/kg, iv and 3 or 5 mg/kg, po; type: ADME, organism-based; conditions: in vivo, read-out: beta t1/2 (converted)
Method in brief: as §6

[25] = Plasma clearance in Beagle dog at 1 mg/kg, iv and 3 or 5 mg/kg, po; type: ADME, organism-based, Canis lupus familiaris
Method in brief: as §6

[26] = Elimination half life in Beagle dog at 1 mg/kg, iv and 3 or 5 mg/kg, po; type: ADME, organism-based, Canis lupus familiaris; conditions: in vivo, read-out: beta t1/2 (converted)
Method in brief: as §6

[27] = tested on: Hepatocyte; test: Intrinsic apparent clearance in human hepatocytes assessed per 10^6 cells; type: ADME, cell-based
Method in brief: as §1

SMILES: CCCc1cc(=O)[nH]c(=S)[nH]1 [PROPYLTHIOURACIL]
inhibition [1]: inactive
inhibition [2]: tde
IC50 [3]: 5.7 µM
IC50 [4]: 2.81 µM
inhibition [5]: Active

SMILES: CCCc1cc(=O)nc(S(=O)O)[nH]1
Drug metabolism [7]: metabolite_detected

SMILES: CCCc1cc(=O)nc(S(=O)(=O)O)[nH]1
Drug metabolism [7]: metabolite_detected

SMILES: COc1ccccc1-c1cc(=O)[nH]c(=S)[nH]1
log(ratio) [8]: 2.86
IC50 [3]: 6.2 µM
logD [13]: 1.3
log(ratio) [15]: 3.36

SMILES: CCCc1cc(=O)nc(SSc2nc(=O)cc(CCC)[nH]2)[nH]1
Drug metabolism [7]: metabolite_detected

The next lines start with the values.

Retention_time [6]: 14.99 min
SMILES: COc1ccc(-c2cc(=O)nc3n2CCO3)c(OC)c1

log(ratio) [8]: < 0.5
CLH(app) [9]: 11 µL/min/mg
pKinact [10]: 2.43
Ki [11]: 0.501 µM
IC50 [3]: 11 µM
Papp [12]: 26 ×10⁻⁶ cm/s
logD [13]: 2.6
Retention_time [14]: 25.4 min
log(ratio) [15]: 3.87
SMILES: COc1ccc(-c2cc(=O)[nH]c(=S)n2CCOC(C)C)c(OC)c1

Retention_time [14]: 15.7 min
SMILES: COc1ccc(-c2cc(=O)nc(SC[C@H](NC(=O)CC[C@H](N)C(=O)O)C(=O)NCC(=O)O)n2CCOC(C)C)c(OC)c1

log(ratio) [8]: < 0.5
Tmax [16]: 60 min
bioavailability [17]: 3%
CLH(app) [9]: < 8 µL/min/mg
Vd [18]: 0.86 L/kg
Vd [19]: 0.59 L/kg
Papp [12]: 1.5 ×10⁻⁶ cm/s
fraction unbound [20]: 0.9
logD [13]: -1.4
Tmax [21]: 45 min
clearance [22]: 38.6 mL/min/kg
bioavailability [23]: 8%
log(ratio) [15]: 4.03
half-life [24]: 48.6 min
clearance [25]: 4.1 mL/min/kg
half-life [26]: 155 min
CLH(app) [27]: < 6 µL/min
SMILES: COc1ccc(-c2cc(=O)[nH]c(=S)n2CC(=O)NCCN)c(OC)c1
